{"data": "Experimental data collected from several papers", "CARM1": "Histone-arginine methyltransferase CARM1 (CARM1, Homo sapiens, UniProt Q86X55)", "ADORA1": "Adenosine receptor A1 (ADORA1, Homo sapiens, UniProt P30542)", "ache": "Acetylcholinesterase (ache, Electrophorus electricus, UniProt O42275)", "note": "Lines come from different studies, so protocols differ."}
{"SMILES": "CCN(c1cc(C#CCN2CCOCC2)cc(C(=O)NCc2c(C)cc(C)[nH]c2=O)c1C)[C@H]1CC[C@H](N(C)CCOC)CC1", "target": "CARM1", "assay": "enzyme activity, inhibitor", "conditions": "1 µM", "inhibition": "-3%"}
{"SMILES": "CCN1CCN(Cc2ccc(NC(=O)c3ccc(C)c(Oc4ccnc5[nH]ccc45)c3)cc2C(F)(F)F)CC1", "target": "Serine/threonine-protein kinase/endoribonuclease IRE1 (ERN1, Homo sapiens, UniProt O75460)", "assay": "target engagement in cells, inhibitor, chemoproteomics", "test system": "Huh-7", "conditions": "1 µM", "inhibition": "-16.7%"}
{"SMILES": "O=C(c1ccc(F)cc1)N(Cc1ccccc1)C1CCCCC1", "target": "ADORA1", "assay": "cell-free assay", "conditions": "10 µM", "inhibition": "8%"}
{"SMILES": "O[C@@H]1[C@H](O)CO[C@H]1n1cnc2c(NCc3cccc(F)c3)nc(Cl)nc21", "target": "ADORA1", "assay": "ligand displacement, radioligand", "conditions": "10 µM, cell membranes", "inhibition": "10%"}
{"SMILES": "CC/C(=N\\NC(=O)NCc1cccc(O)c1)c1ccc(O)c(C)c1O", "target": "Ribosomal protein S6 kinase beta-2 (RPS6KB2, Homo sapiens, UniProt Q9UBS0)", "assay": "enzyme activity, inhibitor", "conditions": "0.1 µM", "inhibition": "22.7%"}
{"SMILES": "COc1cc2c(cc1OC)C(=O)N(CC1CCNCC1)C2", "target": "ache", "assay": "enzyme activity, inhibitor", "conditions": "1 µM", "inhibition": "2.49%"}
{"SMILES": "C1=CSC(=C2SC=CS2)S1", "target": "Ubiquitin carboxyl-terminal hydrolase 5 (USP5, Homo sapiens, UniProt P45974)", "assay": "enzyme activity, inhibitor", "conditions": "17 µM", "inhibition": "54%"}
{"SMILES": "COc1cc2c(cc1OC)C(=O)N(Cc1ccncc1)C2", "target": "ache", "assay": "enzyme activity, inhibitor", "conditions": "1 µM", "inhibition": "2.62%"}
{"SMILES": "Nc1ncnc2c1ncn2[C@@H]1O[C@H](CSCCNC(=O)NCc2ccccc2)[C@@H](O)[C@H]1O", "target": "CARM1", "assay": "enzyme activity, inhibitor, radiometric", "conditions": "10 µM", "inhibition": "> 95%"}
{"SMILES": "O=C(NC1C2CCN(CC2)C1Cc1cccnc1)c1cc2ccccc2o1 (centres unmarked)", "target": "5-hydroxytryptamine receptor 3A (Htr3a, Mus musculus, UniProt P23979)", "assay": "ligand displacement, radioligand", "conditions": "10 µM", "inhibition": "59%"}
{"SMILES": "COc1cc2c(cc1OC)C(=O)N(CC1CCN(Cc3cccnc3)CC1)C2", "target": "ache", "assay": "enzyme activity, inhibitor", "conditions": "1 µM", "inhibition": "-0.52%"}
{"SMILES": "COc1ccc2[nH]cc(/C=C/c3ccc(O)cc3)c2c1", "target": "Amyloid-beta precursor protein, monomer (APP, Homo sapiens, UniProt P05067)", "assay": "amyloid aggregation, inhibitor, fluorescence", "conditions": "25 µM", "inhibition": "44%"}
{"SMILES": "O[C@@H]1[C@H](O)CO[C@H]1n1cnc2c(NCc3cccc(I)c3)nc(Cl)nc21", "target": "ADORA1", "assay": "ligand displacement, radioligand", "conditions": "10 µM, cell membranes", "inhibition": "< 10%"}
{"SMILES": "COc1cc(NC(C)=O)c(Cl)cc1C(=O)Nc1nccs1", "target": "ADORA1", "assay": "cell-free assay", "conditions": "10 µM", "inhibition": "25.2%"}
{"SMILES": "COc1cc2c(cc1OC)C(=O)N(CC1CCN(Cc3ccccc3)CC1)C2", "target": "ache", "assay": "enzyme activity, inhibitor", "conditions": "1 µM", "inhibition": "20.4%"}
{"SMILES": "O=C1N=C(N2CCCCN2)S/C1=C\\c1ccc(F)cc1O", "target": "Neuromedin-K receptor (TACR3, Homo sapiens, UniProt P29371)", "assay": "ligand displacement, radioligand", "conditions": "10 µM", "inhibition": "< 10%"}
{"SMILES": "COc1cc2c(cc1OC)C(=O)N(CC1CCN(CC3CCNC3)CC1)C2 (centres unmarked)", "target": "ache", "assay": "enzyme activity, inhibitor", "conditions": "1 µM", "inhibition": "4.86%"}
{"SMILES": "O[C@@H]1[C@H](O)CO[C@H]1n1cnc2c(NCc3cccc(Br)c3)nc(Cl)nc21", "target": "ADORA1", "assay": "ligand displacement, radioligand", "conditions": "10 µM, cell membranes", "inhibition": "< 10%"}
{"SMILES": "COc1cc2c(cc1OC)C(=O)N(Cc1cccc(N3CCCCC3)n1)C2", "target": "ache", "assay": "enzyme activity, inhibitor", "conditions": "1 µM", "inhibition": "18.8%"}
{"SMILES": "c1cc2cc(C3=NCCN3)ccc2cc1C1=NCCN1", "target": "Rac GTPase-activating protein 1 (Homo sapiens, UniProt Q9H0H5)", "assay": "enzyme activity, inhibitor, ADP detection", "conditions": "10 µM", "inhibition": "50.4%"}
